How the values were obtained:
[1] = Drug uptake in human DU145 cells at 100000 cpm preincubated for 2 hrs measured up to 8 hrs under hypoxic condition by gamma counting analysis; assay type: ADME, cell-based; conditions: du-145, 8 h
[2] = Drug uptake in human DU145 cells at 100000 cpm preincubated for 2 hrs measured up to 8 hrs under normoxic condition by gamma counting analysis; assay type: ADME, cell-based; conditions: du-145, 8 h
[3] = 1-octanol/phosphate buffered saline distribution coefficient, log D of the compound at 400000 cpm at pH 7.4 by gamma counting method; assay type: physicochemical
[4] = Drug uptake in human PC3 cells at 100000 cpm preincubated for 2 hrs measured up to 8 hrs under normoxic condition by gamma counting analysis; assay type: ADME, cell-based; conditions: pc-3, 8 h
[5] = Drug uptake in human PC3 cells at 100000 cpm preincubated for 2 hrs measured up to 8 hrs under hypoxic condition by gamma counting analysis; assay type: ADME, cell-based; conditions: pc-3, 8 h
DU-145 [6] = experiment: Selectivity index, ratio of IC50 for human DU145 cells under normoxic condition to IC50 for human DU145 cells under hypoxic condition; assay type: functional
How it was run: (§1)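 Hypoxia cytotoxicity ratio = IC50(air)/IC50(N2), from IC50 values after 2 h exposure of DU145 or PC-3 cells. Based on two or more independent experiments in quintuplicate.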

PC-3 [7] = experiment: Cytotoxicity against human PC3 cells incubated for 2 hrs under normoxic condition measured after 72 hrs by Alamar blue assay; assay type: functional, cell-based
How it was run: (§2)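 DU145 and PC-3 cells exposed 2 h under hypoxia (N2) or normoxia (air). IC50 determined. Mean ± SEM of two or more independent experiments, each in quintuplicate.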

DU-145 [8] = experiment: Cytotoxicity against human DU145 cells incubated for 2 hrs under hypoxic condition measured after 72 hrs by Alamar blue assay; assay type: functional, cell-based; how it was run: as §2
PC-3 [9] = experiment: Selectivity index, ratio of IC50 for human PC3 cells under normoxic condition to IC50 for human PC3 cells under hypoxic condition; assay type: functional; how it was run: as §1
DU-145 [10] = experiment: Cytotoxicity against human DU145 cells incubated for 2 hrs under normoxic condition measured after 72 hrs by Alamar blue assay; assay type: functional, cell-based; how it was run: as §2
PC-3 [11] = experiment: Cytotoxicity against human PC3 cells incubated for 2 hrs under hypoxic condition measured after 72 hrs by Alamar blue assay; assay type: functional, cell-based; how it was run: as §2

| SMILES | Drug uptake [1] | Drug uptake [2] | logD [3] | Drug uptake [4] | Drug uptake [5] | Ratio IC50 (DU-145 [6]) | IC50 (PC-3 [7]) | IC50 (DU-145 [8]) | Ratio IC50 (PC-3 [9]) | IC50 (DU-145 [10]) | IC50 (PC-3 [11]) |
| --- | --- | --- | --- | --- | --- | --- | --- | --- | --- | --- | --- |
| Cn1c(COP(=O)(N(CCBr)Cc2cn(Cc3ccccc3)nn2)N(CCBr)Cc2nnn(Cc3ccccc3)c2[125I])cnc1[N+](=O)[O-] (stereo unspecified) | 4% | 2% | 0.55 | 2% | 4% | – | – | – | – | – | – |
| Cn1c(COP(=O)(NCCBr)NCCBr)cnc1[N+](=O)[O-] [EVOFOSFAMIDE] | – | – | – | – | – | 203 | 687 µM | 4.14 µM | 106 | 842 µM | 6.49 µM |
